Measured values from paper PMC11445516 (Nature Communications, 2024).

Key:
[1] = molecular target: human placental alkaline phosphatase (Homo sapiens, UniProt P05187); assay: Hydrolysis in human placental alkaline phosphatase solution; assay type: in vitro ADME; conditions: human placental ALP 0.5 unit/mL, prodrug 100 μM, Tris pH 7.6, 37 °C
BxPC-3 xenograft = assay: Efficacy study in BxPC-3 pancreatic cancer xenograft mouse model; assay type: in vivo
Summary of the method: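 Female Foxn nu/nu mice (4 weeks old on arrival) received 3.5 × 10^6 BxPC-3 cells in 50:50 Cultrex BME:DMEM, injected subcutaneously into the right hind flank. At ~95 mm3 they were stratified into four groups of eight. […] Dosing ran 21 days, then 25 days of follow-up. Caliper volume, (W² × L)/2, and body weight were recorded biweekly. Analysis used a mixed model with Dunnett post hoc.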

[2] = through a range of pH's; cited from earlier work
[3] = previously measured; cited from earlier work

Chain of human placental alkaline phosphatase (P05187 23-535): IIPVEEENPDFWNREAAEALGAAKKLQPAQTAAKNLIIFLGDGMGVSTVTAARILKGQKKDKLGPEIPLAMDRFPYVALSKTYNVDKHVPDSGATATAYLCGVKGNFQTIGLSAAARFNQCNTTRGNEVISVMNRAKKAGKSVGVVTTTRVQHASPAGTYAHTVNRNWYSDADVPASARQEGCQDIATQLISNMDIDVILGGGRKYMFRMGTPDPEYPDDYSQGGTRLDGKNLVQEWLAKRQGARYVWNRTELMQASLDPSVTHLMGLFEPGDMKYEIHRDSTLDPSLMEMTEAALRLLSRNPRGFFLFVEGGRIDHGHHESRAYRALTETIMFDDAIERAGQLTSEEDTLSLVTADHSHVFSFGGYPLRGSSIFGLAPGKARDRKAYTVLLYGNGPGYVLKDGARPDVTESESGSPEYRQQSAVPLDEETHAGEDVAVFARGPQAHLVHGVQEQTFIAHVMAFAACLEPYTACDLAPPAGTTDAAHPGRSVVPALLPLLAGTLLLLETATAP

CC(=O)O[C@H]1C(=O)[C@@]2(C)[C@H]([C@H](OC(=O)c3ccccc3)[C@]3(O)C[C@H](OC(=O)[C@H](OC(=O)OCc4cc(C(=O)O)ccc4OP(=O)(O)O)[C@@H](NC(=O)c4ccccc4)c4ccccc4)C(C)=C1C3(C)C)[C@]1(OC(C)=O)CO[C@@H]1C[C@@H]2O [Compound 8i, 3-((((((1S,2 R)-1-benzamido-3-(((2aR,4S,4aS,6 R,9S,11S,12S,12aR,12bS)-6,12b-diacetoxy-12-(benzoyloxy)-4,11-dihydroxy-4a,8,13,13-tetramethyl-5-oxo-2a,3,4,4a,5,6,9,10,11,12,12a,12b-dodecahydro-1H-7,11-methanocyclodeca[3,4]benzo[1,2-b]oxet-9-yl)oxy)-3-oxo-1-phenylpropan−2-yl)oxy)carbonyl)oxy)methyl)-4-(phosphonooxy)benzoic acid]
Hydrolysis rate in ALP (drug formation rate) [1]: 2.13 pmol/min

CC(=O)O[C@H]1C(=O)[C@@]2(C)[C@H]([C@H](OC(=O)c3ccccc3)[C@]3(O)C[C@H](OC(=O)[C@H](OC(=O)OCc4cc(P(=O)(O)O)ccc4OP(=O)(O)O)[C@@H](NC(=O)c4ccccc4)c4ccccc4)C(C)=C1C3(C)C)[C@]1(OC(C)=O)CO[C@@H]1C[C@@H]2O [Compound 8vi, (3-((((((1S,2 R)-1-benzamido-3-(((2aR,4S,4aS,6 R,9S,11S,12S,12aR,12bS)-6,12b-diacetoxy-12-(benzoyloxy)-4,11-dihydroxy-4ª,8,13,13-tetramethyl−5-oxo-2ª,3,4,4ª,5,6,9,10,11,12,12ª,12b-dodecahydro-1H-7,11-methanocyclodeca[3,4]benzo[1,2-b]oxet-9-yl)oxy)-3-oxo-1-phenylpropan-2-yl)oxy)carbonyl)oxy)methyl)-4-(phosphonooxy)phenyl)phosphonic acid]
Tumor growth inhibition (TGI) (BxPC-3 xenograft; 25 mg/kg PO QOD in saline, following the 21-day dosing period): –15%
Tumor growth inhibition (TGI) (BxPC-3 xenograft; 75 mg/kg PO QOD in saline, following the 25-day observation period): 84%
Toxicity during dosing (BxPC-3 xenograft; 25 and 75 mg/kg PO QOD, 21 days): no appreciable toxicity
Hydrolysis rate in ALP (drug formation rate) [1]: 1.44 pmol/min

CNC(=O)c1ccc(N2C(=S)N(c3ccc(C#N)c(C(F)(F)F)c3)C(=O)C2(C)C)cc1F [Enzalutamide, enzalutamide]
Solubility in water [2]: < 0.1 µg/mL

CC(=O)O[C@H]1C(=O)[C@@]2(C)[C@H]([C@H](OC(=O)c3ccccc3)[C@]3(O)C[C@H](OC(=O)[C@H](O)[C@@H](NC(=O)c4ccccc4)c4ccccc4)C(C)=C1C3(C)C)[C@]1(OC(C)=O)CO[C@@H]1C[C@@H]2O [Paclitaxel, paclitaxel, reference compound]
Tumor growth inhibition (TGI) (BxPC-3 xenograft; 12.5 mg/kg IV QWK in Cremophor EL, following the 21-day dosing period): 78%
Tumor growth inhibition (TGI) (BxPC-3 xenograft; 12.5 mg/kg IV QWK in Cremophor EL, following the 25-day observation period): 51%
Oral bioavailability [3]: < 6%
